Experimental data from ChEMBL document CHEMBL4619736, “Direct modifications of the cyclic peptide Polymyxin B leading to analogues with enhanced in vitro antibacterial activity” (Bioorg Med Chem Lett, 2020).
≈ marks a conversion by molar mass, not a printed value. Numbered stars: 1 amine (or outer) side, 2 acyl side, 3 side chain; on linkers, the order of the positions; unused ones are H or OH. Bridge positions count the residues as written; N and C are the ends. Square brackets hold non-standard residues; d marks the D form. Peptide text beside a SMILES is read from it. * marks the point of attachment. X2 = O=C([C@@H](Cc1ccc(-c2ccncc2)cc1)N[*:1])[*:2]; GABA(3R-Bn) = O=C(C[C@H](CN[*:1])Cc1ccccc1)[*:2]; X1 = CC[C@H](C)CCCCC(=O)*; Dab = NCC[C@H](N)C(=O)O; Dap = NC[C@H](N)C(=O)O

Tests used:
Escherichia coli [1] = assay: Antibacterial activity against Escherichia coli ATCC 25922 by CLSI based broth microdilution method; assay type: functional
How it was run: (§1)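 Broth microdilution MIC per CLSI guidelines (M07-A9) in cation-adjusted Mueller-Hinton broth; panel of Gram-negative strains including clinical isolates with reduced polymyxin B susceptibility.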

Escherichia coli [2] = assay: Antibacterial activity against Escherichia coli IHMA 940398 by CLSI based broth microdilution method; assay type: functional; how it was run: as §1
Klebsiella pneumoniae [3] = assay: Antibacterial activity against Klebsiella pneumoniae ATCC 4352 by CLSI based broth microdilution method; assay type: functional; how it was run: as §1
Klebsiella pneumoniae [4] = assay: Antibacterial activity against Klebsiella pneumoniae IHMA 652780 by CLSI based broth microdilution method; assay type: functional; how it was run: as §1
Pseudomonas aeruginosa [5] = assay: Antibacterial activity against Pseudomonas aeruginosa ATCC 27853 by CLSI based broth microdilution method; assay type: functional; how it was run: as §1
Pseudomonas aeruginosa [6] = assay: Antibacterial activity against Pseudomonas aeruginosa IHMA 517175 by CLSI based broth microdilution method; assay type: functional; how it was run: as §1
Acinetobacter baumannii [7] = assay: Antibacterial activity against Acinetobacter baumannii NCTC 13424 by CLSI based broth microdilution method; assay type: functional; how it was run: as §1
Acinetobacter baumannii [8] = assay: Antibacterial activity against Acinetobacter baumannii IHMA 863866 by CLSI based broth microdilution method; assay type: functional; how it was run: as §1
[9] = Ratio of test compound IC50 to polymyxin B IC50 for cytotoxicity against human HK2 cells incubated for 24 hrs by resazurin blue dye based assay; assay type: cell-based; conditions: HK-2 cells, read-out: Ratio IC50
How it was run: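 Confluent monolayers of human proximal tubule epithelial HK-2 cells exposed to compound for 24h at 37°C, 5% CO2; top concentration 1,000 or 3,000 μg/mL, semi-log dilutions, 9 points. Viability read with resazurin blue; log-concentration dose-response fit with bottom constrained to zero gives IC50, expressed relative to polymyxin B IC50 run in the same experiment.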

| SMILES | MIC (Escherichia coli [1]) [µg/mL] | MIC (Escherichia coli [2]) [µg/mL] | MIC (Klebsiella pneumoniae [3]) [µg/mL] | MIC (Klebsiella pneumoniae [4]) [µg/mL] | MIC (Pseudomonas aeruginosa [5]) [µg/mL] | MIC (Pseudomonas aeruginosa [6]) [µg/mL] | MIC (Acinetobacter baumannii [7]) [µg/mL] | MIC (Acinetobacter baumannii [8]) [µg/mL] | selectivity ratio at 24 h [9] |
| --- | --- | --- | --- | --- | --- | --- | --- | --- | --- |
| CC[C@H](C)CCCCC(=O)N[C@@H](CCN)C(=O)N[C@H](C(=O)N[C@@H](CCN)C(=O)N[C@H]1CCNC(=O)[C@H]([C@@H](C)O)NC(=O)[C@H](CCN)NC(=O)[C@H](CCN)NC(=O)[C@H](CC(C)C)NC(=O)[C@@H](CC2CCCCC2)NC(=O)[C@H](CCN)NC1=O)[C@@H](C)O | 0.5 (≈ 0.413 µM) | 8 (≈ 6.61 µM) | 0.5 (≈ 0.413 µM) | 1 (≈ 0.827 µM) | 1 (≈ 0.827 µM) | 4 (≈ 3.31 µM) | 0.5 (≈ 0.413 µM) | 32 (≈ 26.5 µM) | – |
| CC[C@H](C)CCCCC(=O)N[C@@H](CCN)C(=O)N[C@H](C(=O)N[C@@H](CCN)C(=O)N[C@H]1CCNC(=O)[C@H]([C@@H](C)O)NC(=O)[C@H](CCN)NC(=O)[C@H](CCN)NC(=O)[C@H](CC(C)C)NC(=O)[C@@H](Cc2ccccc2)NC(=O)[C@H](CCN)NC1=O)[C@@H](C)O (X1-[Dab]T[Dab][Dab][Dab][dF]L[Dab][Dab]T; lactam 4-C) | 0.25 (≈ 0.208 µM) | 16 (≈ 13.3 µM) | 0.125 (≈ 0.104 µM) | 4 (≈ 3.32 µM) | 0.5 (≈ 0.415 µM) | 8 (≈ 6.65 µM) | 0.25 (≈ 0.208 µM) | 32 (≈ 26.6 µM) | 1 |
| CC(C)C[C@@H]1NC(=O)[C@@H](CC2CCCCC2)NC(=O)[C@H](CCN)NC(=O)[C@@H](NC(=O)[C@H](CN)NC(=O)[C@@H](NC(=O)C[C@H](CN)Cc2ccccc2)[C@@H](C)O)CCNC(=O)[C@H]([C@@H](C)O)NC(=O)[C@H](CCN)NC(=O)[C@H](CCN)NC1=O | 0.25 (≈ 0.221 µM) | 16 (≈ 14.2 µM) | 0.06 (≈ 0.0531 µM) | 4 (≈ 3.54 µM) | 0.25 (≈ 0.221 µM) | 4 (≈ 3.54 µM) | 0.125 (≈ 0.111 µM) | 64 (≈ 56.6 µM) | 5.2 |
| CC(C)C[C@@H]1NC(=O)[C@@H](Cc2ccccc2)NC(=O)[C@H](CCN)NC(=O)[C@@H](NC(=O)[C@H](CN)NC(=O)[C@@H](NC(=O)[C@@H]2CNCCN2CC(C)C)[C@@H](C)O)CCNC(=O)[C@H]([C@@H](C)O)NC(=O)[C@H](CCN)NC(=O)[C@H](CCN)NC1=O | 0.25 (≈ 0.224 µM) | 32 (≈ 28.6 µM) | 0.25 (≈ 0.224 µM) | 16 (≈ 14.3 µM) | 0.5 (≈ 0.447 µM) | 32 (≈ 28.6 µM) | 0.5 (≈ 0.447 µM) | > 64 | 16.6 |
| CC(C)C[C@@H]1CNC[C@@H](C(=O)N[C@H](C(=O)N[C@@H](CN)C(=O)N[C@H]2CCNC(=O)[C@H]([C@@H](C)O)NC(=O)[C@H](CCN)NC(=O)[C@H](CCN)NC(=O)[C@H](CC(C)C)NC(=O)[C@@H](Cc3ccc(-c4ccccc4)cc3)NC(=O)[C@H](CCN)NC2=O)[C@@H](C)O)C1 | 0.25 (≈ 0.21 µM) | 2 (≈ 1.68 µM) | 0.25 (≈ 0.21 µM) | 0.5 (≈ 0.419 µM) | 0.5 (≈ 0.419 µM) | 1 (≈ 0.839 µM) | 0.25 (≈ 0.21 µM) | 0.5 (≈ 0.419 µM) | 1.2 |
| CC(C)C[C@@H]1NC(=O)[C@@H](Cc2ccc(-c3ccccc3)cc2)NC(=O)[C@H](CCN)NC(=O)[C@@H](NC(=O)[C@H](CN)NC(=O)[C@@H](NC(=O)[C@@H]2CNCCN2CC(C)C)[C@@H](C)O)CCNC(=O)[C@H]([C@@H](C)O)NC(=O)[C@H](CCN)NC(=O)[C@H](CCN)NC1=O | 0.125 (≈ 0.105 µM) | 8 (≈ 6.7 µM) | 0.25 (≈ 0.209 µM) | 0.5 (≈ 0.419 µM) | 0.5 (≈ 0.419 µM) | 4 (≈ 3.35 µM) | 0.125 (≈ 0.105 µM) | 4 (≈ 3.35 µM) | 2.4 |
| CC[C@H](C)CCCCC(=O)N[C@@H](CCN)C(=O)N[C@H](C(=O)N[C@@H](CCN)C(=O)N[C@H]1CCNC(=O)[C@H]([C@@H](C)O)NC(=O)[C@H](CCN)NC(=O)[C@H](CCN)NC(=O)[C@H](CC(C)C)NC(=O)[C@@H](Cc2ccc(-c3ccncc3)cc2)NC(=O)[C@H](CCN)NC1=O)[C@@H](C)O (X1-[Dab]T[Dab][Dab][Dab][X2]L[Dab][Dab]T; lactam 4-C) | 1 (≈ 0.781 µM) | 32 (≈ 25 µM) | 1 (≈ 0.781 µM) | – | 1 (≈ 0.781 µM) | 32 (≈ 25 µM) | 2 (≈ 1.56 µM) | – | 0.7 |
| CC[C@H](C)CCCCC(=O)N[C@@H](CCN)C(=O)N[C@H](C(=O)N[C@@H](CCN)C(=O)N[C@H]1CCNC(=O)[C@H]([C@@H](C)O)NC(=O)[C@H](CCN)NC(=O)[C@H](CCN)NC(=O)[C@H](CC(C)C)NC(=O)[C@@H](Cc2ccc(Br)cc2)NC(=O)[C@H](CCN)NC1=O)[C@@H](C)O | 0.5 (≈ 0.39 µM) | 4 (≈ 3.12 µM) | 0.5 (≈ 0.39 µM) | 0.5 (≈ 0.39 µM) | 0.5 (≈ 0.39 µM) | 2 (≈ 1.56 µM) | 0.5 (≈ 0.39 µM) | 4 (≈ 3.12 µM) | – |
| CC(C)C[C@@H]1NC(=O)[C@@H](CC2CCCCC2)NC(=O)[C@H](CCN)NC(=O)[C@@H](NC(=O)[C@H](CCN)NC(=O)[C@@H](NC(=O)C[C@H](CN)Cc2ccccc2)[C@@H](C)O)CCNC(=O)[C@H]([C@@H](C)O)NC(=O)[C@H](CCN)NC(=O)[C@H](CCN)NC1=O | 0.125 (≈ 0.109 µM) | 32 (≈ 28 µM) | – | 4 (≈ 3.5 µM) | 0.25 (≈ 0.218 µM) | 8 (≈ 6.99 µM) | 0.06 (≈ 0.0524 µM) | 64 (≈ 55.9 µM) | 2.4 |
| CC(C)C[C@@H]1NC(=O)[C@@H](Cc2ccccc2)NC(=O)[C@H](CCN)NC(=O)[C@@H](NC(=O)[C@H](CN)NC(=O)[C@@H](NC(=O)C[C@H](CN)C2CCCCC2)[C@@H](C)O)CCNC(=O)[C@H]([C@@H](C)O)NC(=O)[C@H](CCN)NC(=O)[C@H](CCN)NC1=O | 0.06 (≈ 0.0537 µM) | 16 (≈ 14.3 µM) | 0.125 (≈ 0.112 µM) | 4 (≈ 3.58 µM) | 0.06 (≈ 0.0537 µM) | 8 (≈ 7.17 µM) | 0.25 (≈ 0.224 µM) | > 64 | 6.9 |
| CC(C)C[C@@H]1NC(=O)[C@@H](Cc2ccccc2)NC(=O)[C@H](CCN)NC(=O)[C@@H](NC(=O)[C@H](CN)NC(=O)[C@@H](NC(=O)C[C@H](CN)Cc2ccccc2)[C@@H](C)O)CCNC(=O)[C@H]([C@@H](C)O)NC(=O)[C@H](CCN)NC(=O)[C@H](CCN)NC1=O ({GABA(3R-Bn)}-T[Dap][Dab][Dab][dF]L[Dab][Dab]T; lactam 3-C) | 0.25 (≈ 0.222 µM) | 32 (≈ 28.5 µM) | 0.125 (≈ 0.111 µM) | – | 0.125 (≈ 0.111 µM) | 8 (≈ 7.12 µM) | 0.125 (≈ 0.111 µM) | > 64 | 12 |
| CC(C)C[C@@H]1NC(=O)[C@@H](CC2CCCCC2)NC(=O)[C@H](CCN)NC(=O)[C@@H](NC(=O)[C@H](CN)NC(=O)[C@@H](NC(=O)C[C@H](CN)C2CCCCC2)[C@@H](C)O)CCNC(=O)[C@H]([C@@H](C)O)NC(=O)[C@H](CCN)NC(=O)[C@H](CCN)NC1=O | 0.5 (≈ 0.445 µM) | 8 (≈ 7.13 µM) | – | 2 (≈ 1.78 µM) | 0.5 (≈ 0.445 µM) | 2 (≈ 1.78 µM) | 0.125 (≈ 0.111 µM) | 32 (≈ 28.5 µM) | – |
| CC[C@H](C)CCCCC(=O)N[C@@H](CCN)C(=O)N[C@H](C(=O)N[C@@H](CCN)C(=O)N[C@H]1CCNC(=O)[C@H]([C@@H](C)O)NC(=O)[C@H](CCN)NC(=O)[C@H](CCN)NC(=O)[C@H](CC(C)C)NC(=O)[C@@H](Cc2ccc(-c3ccccc3)cc2)NC(=O)[C@H](CCN)NC1=O)[C@@H](C)O | 1 (≈ 0.781 µM) | 8 (≈ 6.25 µM) | 0.5 (≈ 0.391 µM) | 0.5 (≈ 0.391 µM) | 1 (≈ 0.781 µM) | 2 (≈ 1.56 µM) | 1 (≈ 0.781 µM) | 16 (≈ 12.5 µM) | 0.14 |
